The source of these data is ChEMBL document CHEMBL3875202, “Design and optimization of aspartate N-acetyltransferase inhibitors for the potential treatment of Canavan disease” (Bioorg Med Chem, 2017).

Where a SMILES comes first, the peptide text is derived from it.

The experiment in a line: Inhibition of recombinant human His-tagged maltose binding protein fused ANAT expressed in Escherichia coli NiCo21(DE3) using L-aspartate as substrate after 15 mins in presence of acetyl-CoA by DTNB based spectrophotometric method. In a few lines:
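MBP-ANAT-His fusion purified on Ni Sepharose then amylose column. Assay: 20 mM HEPES pH 7.4, 150 mM NaCl, 5% glycerol, 40 µM DTNB, 40 µM acetyl-CoA, 2 mM L-aspartate, 25 µg enzyme, 200 µl total. Read at 412 nm for at least 15 min. Ki from twofold inhibitor dilutions; no-inhibitor and no-aspartate/no-inhibitor controls; pH of top-dose wells checked.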

In the case of `O=C(O)CN(Cc1ccc(OC(F)(F)F)cc1)Cc1ccc(C(=O)O)c(C(=O)O)c1`, the Ki was determined as 749 µM.
Take `NC(=O)c1ccc(CN(CC(=O)O)Cc2ccc(C(=O)O)c(C(=O)O)c2)cc1`: the Ki was 1880 µM.
As to `O=C(O)CCN(Cc1ccc(C(=O)O)c(C(=O)O)c1)Cc1ccc(C(=O)O)cc1F`, the Ki was 4.06 µM.
In the case of `O=C(O)C[C@H](NC(=O)CCl)C(=O)O`, the Ki was found to be 200 µM.
To `O=C(O)CCN(Cc1ccc(C(F)(F)F)cc1)Cc1ccc(C(=O)O)c(C(=O)O)c1` belongs 186 µM.
With `O=C(O)CCN(Cc1ccc(Br)cc1)Cc1ccc(C(=O)O)c(C(=O)O)c1` the figure was 370 µM; with `O=C(O)CN(Cc1ccccc1)Cc1ccc(C(=O)O)c(C(=O)O)c1`, 420 µM.
Take `O=C(O)CCN(Cc1ccc(C(=O)O)c(C(=O)O)c1)Cc1c(Cl)cc(C(=O)O)cc1Cl` [listing 1 of 2 here]: the Ki was found to be 0.6 µM.
For `CC(C)(C)c1ccc(CN(CC(=O)O)Cc2ccc(C(=O)O)c(C(=O)O)c2)cc1`, the Ki stood at 687 µM.
With `CC(C)(C)C(=O)N[C@@H](CCCC(=O)O)C(=O)O` the figure was 760 µM; with `O=CCN(CC(=O)O)Cc1ccc(C(=O)O)c(C(=O)O)c1`, 1290 µM.
As for `O=C(O)C[C@H](NC(=O)c1ccc(C(F)(F)F)cc1)C(=O)O`, the Ki stood at 380 µM.
Take `C=CCN(CC(=O)O)Cc1ccc(C(=O)O)c(C(=O)O)c1`: the Ki was determined as 719 µM.
To `CC(C)(C)c1ccc(CN(CCC(=O)O)Cc2ccc(C(=O)O)c(C(=O)O)c2)cc1` belongs 1660 µM.
As for `O=C(O)CN(Cc1ccc(C(F)(F)C(F)(F)C(F)(F)F)cc1)Cc1ccc(C(=O)O)c(C(=O)O)c1`, the Ki amounted to 426 µM.
Take `O=C(O)CN(Cc1ccc(C(=O)O)c(C(=O)O)c1)c1ccc2ccccc2c1`: the Ki came out at 538 µM.
`O=C(O)C[C@H](NC(=O)CCc1cccc(C(F)(F)F)c1)C(=O)O`: the Ki worked out at 1220 µM.
Take `O=C(O)CC[C@H](NC(=O)CCCc1ccccc1)C(=O)O`: the Ki amounted to 610 µM.
Turning to `O=C(O)C[C@H](NC(=O)CCc1ccc(O)c(O)c1)C(=O)O`, the Ki came to 1560 µM.
With `O=C(O)CN(Cc1ccc(C(=O)O)c(C(=O)O)c1)c1ccc(-c2ccccc2)cc1` the figure was 953 µM; with `O=C(O)CCC[C@H](NC(=O)CCCc1ccccc1)C(=O)O`, 740 µM; with `O=C(O)CN(Cc1ccc(C(F)(F)F)cc1)Cc1ccc(C(=O)O)c(C(=O)O)c1`, 791 µM.
On to `O=C(O)CCN(Cc1ccc(C(=O)O)c(C(=O)O)c1)c1cccc2ccccc12`, for which the Ki came to 34 µM.
With `O=C(O)CN(Cc1ccc(C(=O)O)c(C(=O)O)c1)Cc1ccccc1OC(F)(F)F` the figure was 464 µM; with `O=C(O)CCN(Cc1ccc(C(=O)O)c(C(=O)O)c1)Cc1ccccc1Br`, 173 µM.
For `O=C(O)C[C@H](NC(=O)CCCc1ccccc1)C(=O)O`, the inhibitory constant (Ki) came out at 200 µM.
Consider `O=C(O)C[C@H](NC(=O)OCc1ccccc1)C(=O)O`, for which the Ki is 17 µM.
Take `COc1ccc(CCC(=O)N[C@@H](CC(=O)O)C(=O)O)cc1`: the Ki turned out to be 1500 µM.
Turning to `Cc1cccc(CN(CCC(=O)O)Cc2ccc(C(=O)O)c(C(=O)O)c2)c1`, the Ki was 563 µM.
Regarding `O=C(O)CCN(Cc1ccc(C(=O)O)c(C(=O)O)c1)Cc1ccccc1C(F)(F)F`, the Ki was 88 µM.
With `CC(=O)c1ccc(CN(CC(=O)O)Cc2ccc(C(=O)O)c(C(=O)O)c2)cc1` the figure was 2540 µM; with `O=C(O)CN(Cc1ccc(OC(F)F)cc1)Cc1ccc(C(=O)O)c(C(=O)O)c1`, 489 µM; with `O=C(O)CN(Cc1ccc(Br)cc1)Cc1ccc(C(=O)O)c(C(=O)O)c1`, 1200 µM.
To `O=C(O)CCC[C@H](NC(=O)c1ccccc1)C(=O)O` belongs 1600 µM; to `O=C(O)CCN(Cc1cccc(C(F)(F)F)c1)Cc1ccc(C(=O)O)c(C(=O)O)c1`, 37 µM; to `O=C(O)CCN(Cc1ccc(C(=O)O)c(C(=O)O)c1)Cc1ccc(C(=O)O)cc1Br`, 2.01 µM.
To `O=C(O)/C=C(\Br)C(=O)O` belongs 367 µM; to `Cc1ccccc1CN(CC(=O)O)Cc1ccc(C(=O)O)c(C(=O)O)c1`, 1400 µM.
For `O=C(O)CN(CCN1CCOCC1)Cc1ccc(C(=O)O)c(C(=O)O)c1`, the Ki was 1080 µM.
Consider `O=C(O)CCN(Cc1ccc(C(=O)O)c(C(=O)O)c1)c1ccc(-c2ccccc2)cc1`, for which the Ki came to 550 µM.
With `Cc1ccccc1CN(CCC(=O)O)Cc1ccc(C(=O)O)c(C(=O)O)c1` the figure was 724 µM; with `O=C(O)CC[C@H](NC(=O)c1ccccc1)C(=O)O`, 130 µM; with `O=C(O)CCC[C@H](NC(=O)CCC(=O)O)C(=O)O`, more than 2000 µM.
As to `O=C(O)CCN(Cc1ccc(C(=O)O)c(C(=O)O)c1)Cc1ccc(C(=O)O)cc1C(F)(F)F`, the Ki came out at 17 µM.
On to `O=C(O)CC[C@H](NC(=O)OCc1ccccc1)C(=O)O`, for which the inhibition constant Ki was determined as 12 µM.
As to `O=C(O)C[C@H](NC(=O)c1ccccc1)C(=O)O`, the Ki is more than 2000 µM.
Consider `O=C(O)C[C@H](NCCCCc1ccccc1)C(=O)O`, for which the Ki was determined as 100 µM.
Turning to `Cc1ccc(CN(CCC(=O)O)Cc2ccc(C(=O)O)c(C(=O)O)c2)cc1`, the Ki was determined as 2750 µM.
Take `O=C(O)C[C@H](NC(=O)CCc1ccc(-c2ccccc2)cc1)C(=O)O`: the Ki worked out at 210 µM.
For the molecule `CCCC(=O)N[C@@H](CCC(=O)O)C(=O)O`, the Ki amounted to 270 µM.
With `O=C(O)CN(Cc1ccc(C(=O)O)c(C(=O)O)c1)Cc1ccccc1Br`, the Ki was determined as 114 µM.
Consider `O=C(O)C[C@H](NCCc1ccccc1)C(=O)O`, for which the Ki was found to be 250 µM.
Turning to `O=C(O)CN(Cc1ccc(C(=O)O)cc1)Cc1ccc(C(=O)O)c(C(=O)O)c1`, the Ki was determined as 104 µM.
With `O=C(O)CCN(Cc1ccc(C(=O)O)c(C(=O)O)c1)Cc1c(Cl)cc(C(=O)O)cc1Cl` [listing 2 of 2 here], the Ki was 0.61 µM.
For `O=C(O)CCN(Cc1ccc(C(=O)O)c(C(=O)O)c1)Cc1ccc(C(=O)O)cc1Cl`, the Ki was found to be 1.7 µM.
With `CCCC(=O)N[C@@H](CCCC(=O)O)C(=O)O` the figure was more than 2000 µM; with `O=C(O)C[C@H](NC(=O)CBr)C(=O)O`, more than 2000 µM; with `O=C(O)C[C@H](NC(=O)CCc1ccccc1C(F)(F)F)C(=O)O`, 100 µM.
On to `O=C(O)CCC[C@H](NC(=O)CCc1ccccc1)C(=O)O`, for which the Ki was 2900 µM.
With `O=C(CCc1ccccc1)NC(C(=O)O)C(=O)O` the figure was 1400 µM; with `O=C(O)C[C@H](NCc1ccccc1)C(=O)O`, 620 µM; with `O=C(O)CC[C@H](NC(=O)CCc1ccccc1)C(=O)O`, 38 µM.
As for `O=C(O)C[C@H](NC(=O)Cc1ccccc1)C(=O)O`, the Ki is 460 µM.
As for `O=C(O)C[C@H](NC(=O)CCc1ccccc1)C(=O)O`, the Ki came out at 31 µM.
In the case of `O=C(O)CCNCc1ccc(C(=O)O)c(C(=O)O)c1`, the Ki came out at 1710 µM.
Regarding `Cc1cccc(CN(CC(=O)O)Cc2ccc(C(=O)O)c(C(=O)O)c2)c1`, the Ki amounted to 1700 µM.
For the molecule `O=C(O)CN(Cc1cccc(Br)c1)Cc1ccc(C(=O)O)c(C(=O)O)c1`, the Ki stood at 269 µM.
In the case of `O=C(O)CN(Cc1ccc(C(=O)O)c(C(=O)O)c1)Cc1ccccc1C(F)(F)F`, the Ki amounted to 390 µM.
For the molecule `O=C(O)CC[C@H](NC(=O)Cc1ccccc1)C(=O)O`, the Ki was determined as 250 µM.
With `O=C(O)CCN(Cc1ccc(C(=O)O)c(C(=O)O)c1)Cc1ccc(C(=O)O)cc1-c1ccccc1` the figure was 47.4 µM; with `O=C(O)CCN(Cc1cccc(Br)c1)Cc1ccc(C(=O)O)c(C(=O)O)c1`, 101 µM; with `O=C(O)CN(Cc1cccc(C(F)(F)F)c1)Cc1ccc(C(=O)O)c(C(=O)O)c1`, 104 µM.
Consider `O=C(O)CCN(Cc1ccc(C(=O)O)c(C(=O)O)c1)Cc1ccc(C(=O)O)cc1-c1cccc2ccccc12`, for which the Ki was 187 µM.
Regarding `O=C(O)C[C@H](NC(=O)c1ccc2ccccc2c1)C(=O)O`, the Ki came out at 390 µM.
Turning to `O=C(O)CCN(Cc1ccc(C(=O)O)cc1)Cc1ccc(C(=O)O)c(C(=O)O)c1`, the Ki worked out at 29 µM.
In the case of `O=C(O)C[C@H](NCCCc1ccccc1)C(=O)O`, the Ki came out at 120 µM.
To `O=C(O)CCC[C@H](NC(=O)Cc1ccccc1)C(=O)O` belongs 1160 µM.
For `Cc1ccccc1CCC(=O)N[C@@H](CC(=O)O)C(=O)O`, the Ki is 280 µM.
As to `O=C(O)CCN(Cc1ccc(C(=O)O)c(C(=O)O)c1)Cc1ccc(C(=O)O)c(C(F)(F)F)c1`, the Ki was 930 µM.
With `O=C(O)CN(Cc1cccc(OC(F)(F)F)c1)Cc1ccc(C(=O)O)c(C(=O)O)c1`, the Ki was 246 µM.
On to `C[C@H](N)C(=O)N[C@@H](CC(=O)O)C(=O)O` (H-Ala-Asp-OH), for which the Ki amounted to 1600 µM.
With `O=C(O)CCN(Cc1ccc(C(=O)O)c(C(=O)O)c1)Cc1c(Br)cc(C(=O)O)cc1Br` the figure was 0.77 µM; with `CC(C)(C)C(=O)N[C@@H](CCC(=O)O)C(=O)O`, 280 µM.
With `Cc1ccc(CN(CC(=O)O)Cc2ccc(C(=O)O)c(C(=O)O)c2)cc1` the figure was 4230 µM; with `O=C(O)CN(Cc1ccc(C(=O)O)c(C(=O)O)c1)c1cccc2ccccc12`, 115 µM.
